In ChEMBL document CHEMBL1153409, “The identification of novel PLC-gamma inhibitors using virtual high throughput screening” (Bioorg Med Chem, 2009):
Activity calls are given as the source filed them. The rule behind the calls is not given here.

How the values were obtained:
[1] = target: T1, 1-phosphatidylinositol 4,5-bisphosphate phosphodiesterase gamma-2 (Homo sapiens) (UniProt P16885); assay: Inhibition of recombinant phospholipase C gamma2 expressed in baculovirus infected Sf9 cells at 50 uM using [3H]PIP2 by flashplate biochemical assay
T1 sequence (whole entry): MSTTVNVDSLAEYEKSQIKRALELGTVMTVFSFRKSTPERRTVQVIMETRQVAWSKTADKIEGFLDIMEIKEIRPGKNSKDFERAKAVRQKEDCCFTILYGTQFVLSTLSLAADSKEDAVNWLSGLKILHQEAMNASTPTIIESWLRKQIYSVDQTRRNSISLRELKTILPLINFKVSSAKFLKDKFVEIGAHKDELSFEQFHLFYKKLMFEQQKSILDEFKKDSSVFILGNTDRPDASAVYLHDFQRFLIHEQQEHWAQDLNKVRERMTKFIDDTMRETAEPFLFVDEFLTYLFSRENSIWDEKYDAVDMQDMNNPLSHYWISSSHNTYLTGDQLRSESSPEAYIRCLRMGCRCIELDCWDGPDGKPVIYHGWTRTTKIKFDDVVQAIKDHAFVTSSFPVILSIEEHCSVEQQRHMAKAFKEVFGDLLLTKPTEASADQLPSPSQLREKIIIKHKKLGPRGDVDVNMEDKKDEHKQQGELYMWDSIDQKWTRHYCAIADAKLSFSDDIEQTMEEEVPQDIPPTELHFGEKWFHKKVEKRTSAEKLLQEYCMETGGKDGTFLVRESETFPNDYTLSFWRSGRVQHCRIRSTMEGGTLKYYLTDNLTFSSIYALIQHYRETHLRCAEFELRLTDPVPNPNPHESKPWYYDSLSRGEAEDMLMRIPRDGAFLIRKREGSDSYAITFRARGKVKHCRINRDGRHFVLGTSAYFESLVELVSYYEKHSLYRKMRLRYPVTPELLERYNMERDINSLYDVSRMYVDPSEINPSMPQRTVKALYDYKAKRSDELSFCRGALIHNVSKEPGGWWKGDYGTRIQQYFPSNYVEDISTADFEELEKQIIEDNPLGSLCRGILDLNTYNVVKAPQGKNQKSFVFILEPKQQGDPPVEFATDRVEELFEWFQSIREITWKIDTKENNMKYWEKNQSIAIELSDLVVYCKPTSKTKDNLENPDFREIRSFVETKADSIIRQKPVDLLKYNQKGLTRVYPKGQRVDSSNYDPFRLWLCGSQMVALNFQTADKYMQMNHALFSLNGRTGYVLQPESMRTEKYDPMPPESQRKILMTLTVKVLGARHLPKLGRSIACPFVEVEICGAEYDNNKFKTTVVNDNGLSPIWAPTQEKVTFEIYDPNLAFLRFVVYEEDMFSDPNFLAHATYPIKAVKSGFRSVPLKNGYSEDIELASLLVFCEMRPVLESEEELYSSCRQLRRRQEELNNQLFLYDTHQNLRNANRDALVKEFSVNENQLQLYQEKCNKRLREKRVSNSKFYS
How it was run: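 3H-PIP2 Flashplate assay with His-tagged full-length PLC-γ2 from infected Sf-9 cells. Substrate-coated wells (0.1 µCi/well) incubated with enzyme and compound in Tris/NaCl/CaCl2/EGTA/spermine/deoxycholate buffer, pH 7.4, 5% DMSO, room temperature, typically 30 min. Percent inhibition at 50 µM from two measurements, based on CPM versus control wells.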

[2] = target: T1, 1-phosphatidylinositol 4,5-bisphosphate phosphodiesterase gamma-2 (Homo sapiens); assay: Inhibition of phospholipase C gamma2 in human A431 cells assessed as reduction of calcium release after 45 mins by FLIPR assay; type: cell-based; details: A-431
How it was run: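 A431 squamous carcinoma cells seeded at 4 × 10^5 per well and kept overnight at 37 °C, 5% CO2. Medium replaced with doubling dilutions of compound in HBSS starting at 100 µM. Calcium 3 dye added with probenecid (2.5 mM final), 45 min at 37 °C, then calcium release read by FLIPR at 37 °C.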

[3] = target: T1, 1-phosphatidylinositol 4,5-bisphosphate phosphodiesterase gamma-2 (Homo sapiens); assay: Inhibition of phospholipase C gamma2 in human A431 cells assessed as reduction of calcium release at 50 uM after 45 mins by FLIPR assay; type: cell-based; details: A-431
How it was run: (§1)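 A431 cells seeded overnight at 4 × 10^5 per well, then given compound in HBSS. Calcium 3 dye with 2.5 mM probenecid, 45 min at 37 °C, FLIPR read at 37 °C. Scoring was semi-quantitative: any decrease in calcium release at 50 µM scored +, at 25 µM ++.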

[4] = target: T1, 1-phosphatidylinositol 4,5-bisphosphate phosphodiesterase gamma-2 (Homo sapiens); assay: Inhibition of phospholipase C gamma2 in human A431 cells assessed as reduction of calcium release at 25 uM after 45 mins by FLIPR assay; type: cell-based; details: A-431; how it was run: as §1
[5] = target: T2, 1-phosphatidylinositol 4,5-bisphosphate phosphodiesterase gamma-2 (Homo sapiens, UniProt P16885); assay: Inhibition of recombinant phospholipase C gamma2 expressed in baculovirus infected Sf9 cells using [3H]PIP2 by flashplate biochemical assay
T2 sequence (P16885 whole entry): T1 sequence (whole entry)
How it was run: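 Full-length His-tagged PLC-γ2 from baculovirus-infected Sf-9 cells, purified by Talon IMAC. Plates coated 24 h at room temperature with 3H-PIP2 (0.1 µCi/well); enzyme plus inhibitor in 50 mM Tris-HCl, 200 mM NaCl, 100 µM CaCl2, 100 µM EGTA, 100 µM spermine, 0.5 mM deoxycholate, pH 7.4, 5% v/v DMSO final. Scintillation signal loss read at room temperature, typically 30 min; CPM compared with control wells.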

Compound	inhibition [1]	GC50 [2]	Decrease in calcium release (active/inactive call) [3]	Calcium release inhibition activity at 25 uM [4]	IC50 [5]
CCOc1ccc2c(c1)C1N=CN(Cc3ccccc3)C(=O)C1N2 (centres undefined)	89%	inactive	–	–	–
O=C(Nc1cccc(Cl)c1)Nc1nnc(-c2ccc3c(c2)OCO3)s1	85%	–	Active	–	–
CCCc1nnc(NC(=O)c2cc([N+](=O)[O-])cc([N+](=O)[O-])c2)s1	100%	inactive	–	–	–
O=c1/c(=C/c2ccccc2[N+](=O)[O-])sc2nc(-c3ccc(F)cc3)nn12	100%	15 µM	–	–	–
O=S(=O)(Oc1ccc(-c2cnc3ccccc3n2)cc1)c1ccccc1	100%	–	–	Active	–
COc1ccc2[nH]c(C(=O)Nc3nc4ccccc4s3)cc2c1	–	inactive	–	–	5 µM
O=C1NN(c2ccccc2)C(=O)/C1=C/c1coc2ccc(Cl)cc2c1=O	27%	18 µM	–	–	–
Nc1c(C(=O)Nc2cccc(Cl)c2)sc2nc(-c3cccs3)ccc12	100%	–	Active	–	–
COc1ccc(S(=O)(=O)n2ccc(-c3ccc4c(c3)CCC(C)(C)O4)n2)cc1	–	30 µM	–	–	3 µM
O=C1C2Nc3ccc(Br)cc3C2N=CN1CCc1ccccc1 (centres undefined)	100%	inactive	–	–	–
O=C1C2Nc3ccc(Br)cc3C2N=CN1CCC1=CCCCC1 (centres undefined)	100%	inactive	–	–	–
Nc1c(C(=O)Nc2cccc(F)c2)sc2nc(-c3ccc(F)cc3)ccc12	100%	–	Active	–	–
O=C(Nc1ccccc1)Nc1nnc(-c2cccs2)s1	100%	inactive	–	–	–
Nc1c(C(=O)Nc2cccc(Cl)c2)sc2nc3c(cc12)C(=O)CCC3	100%	inactive	–	–	–
COc1ccc(Cl)cc1C(=O)Nc1nc2ccc([N+](=O)[O-])cc2s1	100%	–	–	Active	–
COc1ccc(-c2nnc(NC(=O)c3cccs3)s2)cc1	100%	inactive	–	–	–
COc1ccc2c(c1)C1N=CN(CCc3c[nH]c4ccccc34)C(=O)C1N2 (centres undefined)	89%	–	Active	–	–
Cc1ccc2c(c1)N/C(=C\C(=O)c1ccc(Cl)cc1)C(=O)O2	100%	22 µM	–	–	–
O=C(Nc1ccc(Cl)cc1)c1cc2cccc([N+](=O)[O-])c2[nH]1	–	inactive	–	–	1 µM

Compound	inhibition [1]	GC50 [2]	Decrease in calcium release (active/inactive call) [3]	Calcium release inhibition activity at 25 uM [4]	IC50 [5]
Cc1ccc(NC(=O)c2sc3nc4c(cc3c2N)C(=O)CCC4)cc1Cl	100%	inactive	–	–	–
O=[N+]([O-])c1cc(-c2nc(-c3ccccn3)no2)cs1	–	inactive	–	–	2 µM
O=C(Nc1nc2ccccc2c(=O)s1)c1ccc(Cl)cc1	–	inactive	–	–	2 µM
CC(=O)c1ccc(Nc2nnc(-c3ccncc3)s2)cc1	100%	–	–	Active	–
Cc1ccc(/C=C2\C(=O)NC(=O)N(c3ccc(Cl)cc3)C2=O)s1	6%	5 µM	–	–	–
O=C(NCCc1ccccc1)c1cc2cccc([N+](=O)[O-])c2[nH]1	–	15 µM	–	–	1 µM
O=C(Nc1ccc(S(=O)(=O)Nc2nccs2)cc1)c1cccs1	82%	inactive	–	–	–
N#Cc1ccc(/C=C2/N=C(c3ccccc3)OC2=O)cc1	–	inactive	–	–	2 µM
O=C1C2Nc3ccc(Br)cc3C2N=CN1CCc1ccc(F)cc1 (centres undefined)	100%	inactive	–	–	–
O=C(NC(=O)c1ccccc1Cl)Nc1ccc2c(c1)S(=O)(=O)C=C2	–	inactive	–	–	9.5 µM
O=c1/c(=C/c2ccncc2)sc2n1CN(c1ccc(Cl)cc1)CN=2	100%	15 µM	–	–	–
COc1ccc(-c2cc3nnc(-c4ccccc4)nc3s2)cc1	–	inactive	–	–	4 µM
O=C(Nc1ccc2oc(=O)ccc2c1)c1ccc(-c2cccc(Cl)c2)o1	100%	–	–	Active	–
CCCOc1ccc(-c2nnc(NC(=O)c3cccs3)s2)cc1	67%	inactive	–	–	–
Clc1cccc(-c2nc(-c3ccc(-c4ccon4)s3)no2)c1	–	inactive	–	–	1 µM
O=C1OC(c2ccc([N+](=O)[O-])cc2)=N/C1=C/c1cccs1	–	–	Active	–	12 µM
Cc1ccc(NC(=O)c2sc3nc4c(cc3c2N)C(=O)CCC4)cc1	100%	inactive	–	–	–
Cc1ccc(S(=O)(=O)NC2=NC(=O)/C(=C\c3ccccc3)S2)cc1	82%	15 µM	–	–	–
